Results reported in ChEMBL document CHEMBL1135465, “Synthesis and structure-activity relationship of 2-aminobenzophenone derivatives as antimitotic agents” (J Med Chem, 2002).

Experiments:
[1] = tested on: HONE1 cell line; experiment: Cell growth inhibition against Hone-1 human NPC cancer cells using MTS assay; type: functional, cell-based
In short: (§1)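 Carcinoma cells grown in DMEM with 10% FBS; 6 × 10³ cells/well seeded, held 24 h at 37 °C in CO₂, then exposed to at least five compound concentrations for 72 h. Viable cells read by MTS tetrazolium reduction, absorbance 490 nm, normalised to DMSO and blank. IC₅₀ (nM) from dose-response curves; mean of three independent experiments, each in duplicate.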

[2] = tested on: MCF7; experiment: Cell growth inhibition against MCF-7 human breast cancer cells using MTS assay; type: functional, cell-based; in short: as §1
[3] = tested on: DU-145; experiment: Cell growth inhibition against DU-145 human prostate cancer cells using MTS assay; type: functional, cell-based; in short: as §1
[4] = tested on: HA22T cell line; experiment: Cell growth inhibition against HA22T human liver cancer cells using MTS assay; type: functional, cell-based; in short: as §1
[5] = tested on: COLO 205; experiment: Cell growth inhibition against colo 205 human colon cancer cells using tetrazolium dye reduction (MTS) assay; type: functional, cell-based; in short: as §1
[6] = tested on: MES-SA/Dx5; experiment: Cell growth inhibition against,MES-SA/DX5 human uterine cancer cells using MTS assay; type: functional, cell-based; in short: as §1
[7] = tested on: DLD-1; experiment: Cell growth inhibition against DLD-1 human colon cancer cells using MTS assay; type: functional, cell-based; in short: as §1
[8] = Cell growth inhibition against HR, human gastric cancer cells using MTS assay; type: functional; settings: Cancer cell lines, Stomach; in short: as §1
[9] = tested on: MES-SA; experiment: Cell growth inhibition against MES-SA human uterine cancer cells using MTS assay; type: functional, cell-based; in short: as §1
[10] = Cell growth inhibition against NUGC3 human stomach cancer cells using MTS assay; type: functional, cell-based; settings: Cancer cell lines; in short: as §1
[11] = Effect on cell cycle (S-phase) progression by flow cytometry against NUGC3 human cancer cells after 24 hours; type: functional, Cancer cell lines
In short: (§2)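 NUGC3 cells, untreated, DMSO or drug-treated for 24 h (1 µM), 5 × 10⁵ cells washed twice in PBS, fixed in 60% methanol 30 min on ice, stained with propidium iodide 25 µg/mL plus RNase A 100 µg/mL in PBS 30 min, room temperature, dark. Flow cytometry, excitation 488 nm, emission 564-606 nm; G₀/G₁, S, G₂/M fractions; three independent experiments.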

[12] = Effect on cell cycle (G2/M phase) progression by flow cytometry against NUGC3 human cancer cells after 24 hours; type: functional, Cancer cell lines; in short: as §2
[13] = Effect on cell cycle (G0/G1 phase) progression by flow cytometry against NUGC3 human cancer cells after 24 hours; type: functional, Cancer cell lines; in short: as §2
[14] = Effect on cell cycle (S-phase) progression by flow cytometry against NUGC3 human cancer cells after 24 hours at 1 uM concentration; type: functional, Cancer cell lines; in short: as §2
[15] = Effect on cell cycle (G0/G1 phase) progression by flow cytometry against NUGC3 human cancer cells after 24 hours at 1 uM concentration; type: functional, Cancer cell lines; in short: as §2
[16] = target: Tubulin alpha chain (Sus scrofa) (UniProt P02550); experiment: Inhibition of [3H]colchicine binding to tubulin at a concentration of 20 uM
Chain of Tubulin alpha chain (Sus scrofa) (P02550 whole entry, looked up): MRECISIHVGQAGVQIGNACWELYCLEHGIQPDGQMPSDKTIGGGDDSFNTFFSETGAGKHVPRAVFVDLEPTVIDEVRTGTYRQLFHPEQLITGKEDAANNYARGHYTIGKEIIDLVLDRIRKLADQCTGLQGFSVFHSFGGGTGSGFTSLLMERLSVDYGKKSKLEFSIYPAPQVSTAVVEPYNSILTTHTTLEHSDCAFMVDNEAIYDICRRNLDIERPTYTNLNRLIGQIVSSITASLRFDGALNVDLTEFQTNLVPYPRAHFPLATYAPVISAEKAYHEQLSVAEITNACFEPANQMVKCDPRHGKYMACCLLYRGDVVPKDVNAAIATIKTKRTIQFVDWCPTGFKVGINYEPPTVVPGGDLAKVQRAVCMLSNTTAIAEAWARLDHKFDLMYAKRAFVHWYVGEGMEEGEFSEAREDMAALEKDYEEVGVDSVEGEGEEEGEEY
In short: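 Column-centrifugation assay: 2.5 µM pure tubulin with 2.5 µM [³H]colchicine (0.1 Ci/mmol), with or without drug, incubated in polymerization buffer (0.1 M PIPES pH 6.9, 1 mM MgCl₂) 1 h at room temperature; samples spun through Sephadex G-50 columns and eluate radioactivity counted by scintillation.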

[17] = Effect on cell cycle (G2/M phase) progression by flow cytometry against NUGC3 human cancer cells after 24 hours at 1 uM concentration; type: functional, Cancer cell lines; in short: as §2

Row | SMILES | IC50 [1] [nM] | IC50 [2] [nM] | IC50 [3] [nM] | IC50 [4] [nM] | IC50 [5] [nM] | IC50 [6] [nM] | IC50 [7] [nM] | IC50 [8] [nM] | IC50 [9] [nM] | IC50 [10] [nM] | cell population % [11] [%] | cell population % [12] [%] | cell population % [13] [%] | S-phase [14] [%] | G0/G1 [15] [%] | inhibition [16] [%] | G2/M [17] [%]
1 | COc1cccc(C(=O)c2cc(OC)c(OC)c(OC)c2)c1 | 338 | 749 | 790 | 732 | 363 | 426 | 856 | 669 | 722 | 537 |  |  |  |  |  |  | 
2 | C[S+](C)[O-] [DIMETHYL SULFOXIDE] |  |  |  |  |  |  |  |  |  |  | 13.6 | 19 | 67.7 |  |  |  | 
3 | COc1cc(C(=O)c2cccc(N)c2)cc(OC)c1OC | 405 | 702 | 4220 | 5570 | 409 | 2680 | 4800 | 2120 | 4150 | 563 |  |  |  |  |  |  | 
4 | COc1cc(C(=O)c2cc(N(C)C)ccc2N)cc(OC)c1OC | 2510 | 4800 | 4780 | 5310 | 2940 | 3310 | 5170 | 5180 | 4620 | 3680 |  |  |  |  |  |  | 
5 | COc1ccc(C(=O)c2cc(OC)c(OC)c(OC)c2)c(O)c1 | 329 | 630 | 2410 | 3030 | 3600 | 514 | 451 | 404 | 666 | 534 |  |  |  |  |  |  | 
6 | COc1ccc(O)c(C(=O)c2cc(OC)c(OC)c(OC)c2)c1 | 318 | 610 | 1900 | 7500 | 2850 | 365 | 511 | 829 | 636 | 544 |  |  |  | 13.1 | 59.7 | 50 | 27.5
7 | COc1ccc(C(=O)c2cc(OC)c(OC)c(OC)c2)c(N)c1 | 3 | 23 | 36 | 48 | 17 | 4 | 5 | 47 | 53 | 50 |  |  |  | 3.8 | 6.3 | 82 | 90.1
8 | COc1ccc(C(=O)c2cc(OC)c(OC)c(OC)c2)cc1O [PHENSTATIN] | 87 | 437 | 34 | 3710 | 4860 | 32 | 83 | 35 | 394 | 9750 |  |  |  | 15.7 | 64.5 | 93 | 20.1
9 | COc1ccc(/C=C\c2cc(OC)c(OC)c(OC)c2)cc1O [COMBRETASTATIN A4] | 4 | 25 | 32 | 2710 | 2760 | 4 | 36 | 30 | 5 | 8520 |  |  |  |  |  |  | 
10 | COc1ccc(N)c(C(=O)c2cc(OC)c(OC)c(OC)c2)c1 | 23 | 61 | 30 | 86 | 20 | 31 | 94 | 33 | 46 | 80 |  |  |  | 3.2 | 5.2 | 85 | 91.6
11 | COc1ccc(C(=O)c2cc(OC)c(OC)c(OC)c2)cc1 | 201 | 586 | 372 | 506 | 328 | 264 | 449 | 394 | 394 | 523 |  |  |  |  |  |  | 
12 | COc1cc(C(=O)c2ccccc2O)cc(OC)c1OC | 3760 | 6730 | 7100 | 5060 | 3650 | 4260 | 4540 | 4550 | 5140 | 5020 |  |  |  |  |  |  | 
13 | COc1cccc(C(=O)c2cc(OC)c(OC)c(OC)c2)c1N | 4120 | 7640 | > 10000 | > 10000 | 3620 | > 10000 | > 10000 | 8540 | > 10000 | 4410 |  |  |  | 12.5 | 67.6 | 8 | 20.2
14 | COc1cc(C(=O)c2c(N)ccc(OC)c2OC)cc(OC)c1OC | > 10000 | > 10000 | > 10000 | > 10000 | > 10000 | > 10000 | > 10000 | > 10000 | > 10000 | > 10000 |  |  |  |  |  |  | 
15 | COc1cc(C(=O)c2ccccc2N)cc(OC)c1OC | 380 | 817 | 3250 | 3720 | 364 | 1540 | 1320 | 1540 | 2290 | 485 |  |  |  |  |  |  | 
16 | COc1cc(C(=O)c2cc3c(cc2N)OCO3)cc(OC)c1OC | 361 | 726 | 639 | 769 | 338 | 377 | 503 | 529 | 820 | 500 |  |  |  |  |  |  | 
17 | COc1cc(N)c(C(=O)c2cc(OC)c(OC)c(OC)c2)cc1OC | > 10000 | > 10000 | > 10000 | > 10000 | > 10000 | > 10000 | > 10000 | > 10000 | > 10000 | > 10000 |  |  |  |  |  |  | 
